This note sets out measurements from ChEMBL document CHEMBL4321818, “Anti-biofilm Agents against Pseudomonas aeruginosa: A Structure-Activity Relationship Study of C-Glycosidic LecB Inhibitors” (J Med Chem, 2019).

The source made the active and inactive calls. Where only a bound is given, the exact number is not on record here.

In data set [1] the target is T1, Fucose-binding lectin PA-IIL (Pseudomonas aeruginosa (strain ATCC 15692 / DSM 22644 / CIP 104116 / JCM14847 / LMG 12228 / 1C / PRS 101 / PAO1), UniProt Q9HYN5). Nature of the data set: Inhibition of N-(fluorescein-5-yl)-N'-(alpha-L-fucopyranosyl ethylen)thiocarbamide binding to Pseudomonas aeruginosa PA14 LecB incubated for 22 to 24 hrs by fluorescence polarization assay. For orientation: Polarisation of emitted light reports the rotation of a fluorescent probe.
Target sequence in this assay (Q9HYN5 1-115): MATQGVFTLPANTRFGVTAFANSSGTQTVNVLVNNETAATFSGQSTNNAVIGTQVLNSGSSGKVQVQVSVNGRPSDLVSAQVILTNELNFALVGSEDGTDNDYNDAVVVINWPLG

Data set [2] concerns the target T1, Fucose-binding lectin PA-IIL. Briefly: Inhibition of N-(fluorescein-5-yl)-N'-(alpha-L-fucopyranosyl ethylen)thiocarbamide binding to Pseudomonas aeruginosa PAO1 LecB incubated for 22 to 24 hrs by fluorescence polarization assay.
Target sequence in this assay (Q9HYN5 whole entry): as the sequence (Q9HYN5 1-115) above
A short description of data set [3]: Stability in mouse plasma at 25 uM measured up to 120 mins by HPLC-MS analysis. The format is ADME, cell-free. The note with it: 2 h. In outline: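 Compound from DMSO added to mouse plasma (pH 7.4, 37 °C) at 25 µM final. Incubated 0, 15, 30, 60, 90 and 120 min at 37 °C. Aliquots extracted with methanol containing internal standard and analyzed by HPLC-MS, normalized to internal standard and time 0. Procaine and propoxycaine served as unstable controls, procainamide (250 µM) as stable control. At least three independent repeats.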

Data set [4] in a line: Intrinsic clearance in C57BL/6J mouse liver microsomes at 1 uM preincubated for 10 mins followed by NADPH addition and measured up to 45 mins by LC-MS/MS analysis. The note with it: 0.75 h. The format is ADME, Microsome. The gist of the method: (§1)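 Compound at 1 µM in 0.1 M phosphate buffer pH 7.4 with liver microsomes at 0.5 mg/mL. Preincubated 10 min, then started with an NADPH regenerating system. Sampled at 1–45 min at 37 °C and quenched in MeCN with internal standard. Supernatant analyzed by LC-MS/MS. CLint = −slope of ln(peak area ratio) vs time × 1000/protein concentration. CYP marker substrates served as quality control.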
A general note: Microsomes from liver hold many membrane-bound enzymes, among them those of drug oxidation.

A short description of data set [5]: Intrinsic clearance in human liver microsomes at 1 uM preincubated for 10 mins followed by NADPH addition and measured up to 45 mins by LC-MS/MS analysis. The following applies: 0.75 h. It is filed as ADME, Microsome. In outline:
as §1

For data set [6], the system named is HepG2. Briefly: Cytotoxicity against human HepG2 cells assessed as reduction in cell viability up to 100 uM after 24 hrs by MTT assay. The note with it: hepg2, 24 h. It is filed as cell-based. The gist of the method:
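Hep G2 cells grown in DMEM with 10% heat-inactivated FCS at 37 °C, 5% CO2, seeded and grown to 75% confluency. Exposed to 0.01–100 µM compound (DMSO stock diluted in PBS, final DMSO 0.1%) for 24 h. Washed, then MTT at 1 mg/mL final for 3 h. Solubilized in 0.04 M HCl/2-propanol, read at 560 nm with 670 nm reference. Normalized as (A−B)/(C−B), with B the Triton X-100 (0.5%) control and C the vehicle control. At least three assays.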

The subject of data set [7] is Pseudomonas aeruginosa. Nature of the data set: Antibacterial activity against Pseudomonas aeruginosa PA14 transfected with pMP7605 plasmid at 100 uM after 23 hrs by fluorescence based confocal light microscopic analysis. It is filed as functional, organism-based.
The test system of data set [8] is Pseudomonas aeruginosa. Briefly: Antibiofilm activity against Pseudomonas aeruginosa PA14 transfected with pMP7605 plasmid at 100 uM after 48 hrs by fluorescence based confocal light microscopic analysis relative to control. The format is functional. The following applies: PA14, 48 h. The gist of the method: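 P. aeruginosa PA14 wild type carrying the mCherry plasmid pMP7605 was grown overnight in LB at 37 °C, then diluted to OD600 0.02 in M63 minimal medium. Compound (100 µM final, from DMSO stock) was added and cultures incubated 48 h at 30 °C. Biofilm biomass was quantified by confocal laser scanning microscopy versus DMSO control; means ± SD of three independent assays, Student's t test.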

Data set [9] can be described thus: Protein binding in CD1 mouse plasma after 2 hrs by HPLC analysis relative to control. The format is ADME, cell-free. The following applies: for fraction unbound at 2 h: CD1, mouse, read-out: PPB; for PPB: mouse, 2 h. The gist of the method: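 Rapid equilibrium dialysis with compound at 100 µM final in pooled CD-1 mouse plasma, naproxen as control. Incubated 37 °C for 2 h at 800 rpm. Samples matrix-matched, extracted with cold MeCN/H2O (90:10) containing caffeine internal standard, and quantified by HPLC-MS/MS. %free = buffer/plasma chamber concentration × 100; %bound = 100 − %free.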

A short description of data set [10]: Half life in CD1 mouse plasma at 10 mg/kg, po or ip after 24 hrs. The format is ADME, organism-based.
Data set [11] can be described thus: Solubility of compound in TBS/Ca containing 1% DMSO at 1 mM. The note with it: 1000 µM.
Data set [12] has as its system HepG2. Briefly: Cytotoxicity against human HepG2 cells assessed as cell viability at 100 uM after 24 hrs by MTT assay relative to control. The following applies: hepg2, 24 h. The format is cell-based. The gist of the method:
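Hep G2 cells in DMEM + 10% FCS were grown to 75% confluency, then exposed to compound (0.01–100 µM, 0.1% DMSO final) for 24 h at 37 °C, 5% CO2. MTT was added at 1 mg/mL final for 3 h and solubilised in 0.04 M HCl/2-propanol; A560 read with 670 nm reference. Normalised (A−B)/(C−B) to 0.5% Triton X-100 and vehicle controls; SD of ≥3 assays.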
On the technique in general: Formazan colour is commonly taken as a measure of viable cells.

As usually defined, the IC50 is the concentration at which inhibition is half-maximal. Low values mean inhibition by little substance, high ones a need for much substance. For `Cc1ccsc1S(=O)(=O)NC[C@H]1O[C@@H](C)[C@@H](O)[C@@H](O)[C@@H]1O`, the IC50 was determined as 0.2 µM in data set [1] and 1.32 µM in data set [2].

As for `C[C@@H]1O[C@H](CNS(=O)(=O)c2cc(Cl)c(Cl)s2)[C@@H](O)[C@H](O)[C@@H]1O`, the Stability entry in data set [3] is given as “Stable”. Besides, the “Intrinsic clearance (CLint)” value in data set [4] and in data set [5] was under 10 µL/min/mg in each case. Besides, the Activity result in the data set with HepG2 [6] was “Non-Toxic”.

As a reminder, the inhibition is the share of the control response that was lost under treatment. A lower inhibition goes with little suppression. With `Cc1cc(S(=O)(=O)NC[C@H]2O[C@@H](C)[C@@H](O)[C@@H](O)[C@@H]2O)c(C)s1`, the result with Pseudomonas aeruginosa [7] was inactive. This compound yielded an inhibition at 100 µM with Pseudomonas aeruginosa [8] of over 80%. In [9], the fraction unbound at 2 h lay within 0.3 to 0.4. For the same compound, the Stability result in data set [3] is “Stable”. In addition, the “Intrinsic clearance (CLint)” value in [4] and in data set [5] was under 10 µL/min/mg in each case. Further, the Activity result in the data set on HepG2 [6] is listed as “Non-Toxic”.

For `Cc1ccc(S(=O)(=O)NC[C@H]2O[C@@H](C)[C@@H](O)[C@@H](O)[C@@H]2O)s1`, the IC50 in [1] is 0.56 µM; in [2], 3.53 µM. Further, the fraction unbound at 2 h in data set [9] lay within 0.3 to 0.4. For the same compound, the Stability entry in data set [3] is given as “Stable”. For the same compound, the “Intrinsic clearance (CLint)” value in [4] was 10 µL/min/mg; in [5] it was under 10 µL/min/mg. Further, in the data set on HepG2 [6], the Activity entry was “Non-Toxic”.

In general, half-life refers to the time needed for the level to fall by half in the phase considered. The low end stands for fast loss, the high end for slow loss. In turn, `C[C@@H]1O[C@H](CNS(=O)(=O)c2cccs2)[C@@H](O)[C@H](O)[C@@H]1O` showed a PPB in [9] of 81%. The half-life in data set [10] is 34 min.

For the compound `C[C@@H]1O[C@H](CNC(=O)c2ccc(-c3ccccc3)s2)[C@@H](O)[C@H](O)[C@@H]1O`, the solubility result in data set [11] is on record as “Insoluble”.

For `C[C@@H]1O[C@H](CNS(=O)(=O)c2ccc(Br)s2)[C@@H](O)[C@H](O)[C@@H]1O`, the figures for the IC50 in data set [1] and in [2] were 0.57 µM and 3.31 µM, respectively.

On to `C[C@@H]1O[C@H](CNS(=O)(=O)c2ccsc2)[C@@H](O)[C@H](O)[C@@H]1O`, for which the values for the IC50 in [1] and in [2] were 0.59 µM and 1.85 µM, respectively.

Consider `C[C@@H]1O[C@H](CNS(=O)(=O)c2ccc(C#Cc3ccccc3)s2)[C@@H](O)[C@H](O)[C@@H]1O`, for which the outcome in the data set on Pseudomonas aeruginosa [7] was inactive. The inhibition at 100 µM in the data set on Pseudomonas aeruginosa [8] is over 90%. The fraction unbound at 2 h in data set [9] is 0.3 to 0.4. For the same compound, the Stability result in data set [3] was “Stable”. For the same compound, in the data set on HepG2 [12], the Activity amounted to 64%. Moreover, the “Intrinsic clearance (CLint)” value in data set [4] and in data set [5] was under 10 µL/min/mg each time.

In the case of `C[C@@H]1O[C@H](CNS(=O)(=O)c2ccco2)[C@@H](O)[C@H](O)[C@@H]1O`, the results for the IC50 in data set [1] and in data set [2] were 0.46 µM and 3.15 µM, respectively.

For the compound `C[C@@H]1O[C@H](CNS(=O)(=O)c2ccn(C)n2)[C@@H](O)[C@H](O)[C@@H]1O`, the IC50 in data set [1] came out at 0.73 µM; in data set [2], 7.01 µM.

Turning to `CCc1ccc(S(=O)(=O)NC[C@H]2O[C@@H](C)[C@@H](O)[C@@H](O)[C@@H]2O)s1`, the half-maximal inhibitory concentration (IC50) was determined as 0.38 µM in data set [1] and 4.02 µM in data set [2].

In the case of `Cc1csc(S(=O)(=O)NC[C@H]2O[C@@H](C)[C@@H](O)[C@@H](O)[C@@H]2O)c1`, the results for the IC50 in [1] and in data set [2] were 0.32 µM and 2.55 µM, respectively.

For `C[C@@H]1O[C@H](CNC(=O)c2cc3ccccc3o2)[C@@H](O)[C@H](O)[C@@H]1O`, the IC50 in [1] is 2.41 µM; in data set [2] it was 10.2 µM.

Consider `Cc1ccc(C#Cc2ccc(S(=O)(=O)NC[C@H]3O[C@@H](C)[C@@H](O)[C@@H](O)[C@@H]3O)s2)cc1`, for which the values for the IC50 in data set [1] and in data set [2] were 0.35 µM and 1.72 µM, respectively.

As to `CO[C@H]1O[C@H](CNS(=O)(=O)c2cccs2)[C@@H](O)[C@H](O)[C@@H]1O`, the fraction unbound at 2 h in data set [9] lay within 0.3 to 0.4.

Turning to `Cc1oncc1S(=O)(=O)NC[C@H]1O[C@@H](C)[C@@H](O)[C@@H](O)[C@@H]1O`, the fraction unbound at 2 h in [9] is 0.3 to 0.4. In data set [3], the Stability result was “Stable”. The “Intrinsic clearance (CLint)” value in data set [4] and in [5] was under 10 µL/min/mg in each case. Also, the Activity result in the data set with HepG2 [6] is recorded as “Non-Toxic”.

With `CO[C@H]1O[C@H](CNS(=O)(=O)c2c(C)cc(C)cc2C)[C@@H](O)[C@H](O)[C@@H]1O`, the fraction unbound at 2 h in [9] lay in the range of 0.3 to 0.4.

For `Cc1cc(C)c(S(=O)(=O)NC[C@H]2O[C@@H](C)[C@@H](O)[C@@H](O)[C@@H]2O)c(C)c1`, the PPB in data set [9] is 73%. The compound further displayed a half-life in data set [10] of 17 min.

For the compound `Cc1cc(S(=O)(=O)NC[C@H]2O[C@@H](C)[C@@H](O)[C@@H](O)[C@@H]2O)c(C(F)(F)F)o1`, the results for the IC50 in [1] and in [2] were 0.46 µM and 3.47 µM, respectively.

In the case of `C[C@@H]1O[C@H](CNS(=O)(=O)c2ccc(C#CCCc3ccccc3)s2)[C@@H](O)[C@H](O)[C@@H]1O`, the IC50 in [1] was determined as 0.4 µM; in data set [2] it was 3.13 µM.

Take `COc1ccc(C#Cc2ccc(S(=O)(=O)NC[C@H]3O[C@@H](C)[C@@H](O)[C@@H](O)[C@@H]3O)s2)cc1`: the IC50 in data set [1] was 0.28 µM; in data set [2], 1.75 µM.

Consider `C[C@@H]1O[C@H](CNC(=O)c2ccccc2)[C@@H](O)[C@H](O)[C@@H]1O`, for which the IC50 in data set [1] stood at 3.54 µM; in [2], 8.73 µM.

For `Cc1ccccc1C#Cc1ccc(S(=O)(=O)NC[C@H]2O[C@@H](C)[C@@H](O)[C@@H](O)[C@@H]2O)s1`, the IC50 worked out at 0.27 µM in data set [1] and 1.62 µM in data set [2].

As for `Cc1cccc(C#Cc2ccc(S(=O)(=O)NC[C@H]3O[C@@H](C)[C@@H](O)[C@@H](O)[C@@H]3O)s2)c1`, the IC50 in [1] turned out to be 0.3 µM; in data set [2] it was 1.72 µM.

For `C[C@@H]1O[C@H](CNS(=O)(=O)c2ccc(/C=C\c3ccccc3)s2)[C@@H](O)[C@H](O)[C@@H]1O`, the figures for the IC50 in [1] and in [2] were 0.44 µM and 2.32 µM, respectively.
